Test results reported in publication PMC8521312 (The EMBO Journal, 2021).
“Also recorded” adds a separate entry of the source.

Legend:
[1] = system: nucleolin mRNA and protein; test: Nucleolin knockdown in DRG neurons; type: cell-based, rat; conditions: siRNA targeting 3′UTR of nucleolin mRNA, 50 nM printed for control siRNAs; 96 h
Outline: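 Three hours after plating, neurons were transfected with control siRNA (50 nM as printed) or either of two siRNAs against the nucleolin 3′UTR using a lipid transfection reagent. Cultures were fixed 96 h later for FISH/immunofluorescence. Sister cultures gave mRNA by RT-ddPCR and protein by immunoblot (milk block, HRP secondary 1:10,000, ECL).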

AS1411 DNA aptamer = test: ELISA assay for AS1411-binding peptides; conditions: 0.04 μM aptamer, PBS, 1 h, room temperature, n = 3 technical replicates
Outline: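 Streptavidin-coated wells were washed in PBS-T, loaded with 0.025 μM biotinylated peptide for 1 h at room temperature, and blocked with 1% BSA/PBS for 30 min at 37°C. DIG-labelled aptamer or control aptamer was added, then HRP anti-DIG (1/2,000 in 1% BSA-PBS, 30 min, 37°C). TMB substrate was read by absorbance at […]. PBS-T washes were done between steps.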

axonal Inpp5f mRNA = test: FISH of axonal Inpp5f mRNA in DRG neurons; type: cell-based, rat; conditions: 10 µM AS1411 or control aptamer, 48 h, replated 18 h; n = 11–19 cells per sample; P < 0.05
[2] = system: nucleolin-Kif5a motor complex; conditions: ref Perry et al, 2016, cited from earlier work
HEK-293 cells = test: Hypotonic challenge; type: cell-based, human; conditions: ddH2O, n = 24 cells per sample, p < 0.05, p < 0.01
DRG neurons = test: Hypotonic challenge; type: cell-based, mouse; conditions: ddH2O, 17–24 cells per sample, three biological repeats

siRNA 1: GUUGAAUGACAGAGCCUUUUU; siRNA 2: GGACAUUCCAAGACAGUAAUU
endogenous nucleolin mRNA and protein [1]: significantly reduced

GGTGGTGGTGGTTGTGGTGGTGGTGG [AS1411]
binding of aptamer to GAR-derived peptides of 22–28 residues (AS1411 DNA aptamer): showed binding | axonal Inpp5f mRNA (FISH) (axonal Inpp5f mRNA): significant reduction in axonal Inpp5f mRNA | axonal growth ([2]; AS1411 perturbation of kinesin–nucleolin interactions): accelerated axonal growth | association of nucleolin with Kif5a motor complex [2]: reduced; also recorded: perturbs the association of nucleolin with the Kif5a motor complex | nucleolin localization to axons [2]: perturbs nucleolin localization to axons

B1: Ncl ΔGAR: HA-Dendra2-nucleolin with a GAR domain deletion (protein)
chain: MVKLAKAGKTHGEAKKMAPPPKEVEEDSEDEEMSEDEDDSSGEEEVVIPQKKGKKATTTPAKKVVVSQTKKAAVPTPAKKAAVTPGKKAVATPAKKNITPAKVIPTPGKKGAAQAKALVPTPGKKGAATPAKGAKNGKNAKKEDSDEDEDEEDEDDSDEDEDDEEEDEFEPPIVKGVKPAKAAPAAPASEDEEDDEDEDDEEDDDEEEEDDSEEEVMEITTAKGKKTPAKVVPMKAKSVAEEEDDEEEDEDDEDEDDEEEDDEDDDEEEEEEEPVKAAPGKRKKEMTKQKEAPEAKKQKVEGSEPTTPFNLFIGNLNPNKSVNELKFAISELFAKNDLAVVDVRTGTNRKFGYVDFESAEDLEKALELTGLKVFGNEIKLEKPKGRDSKKVRAARTLLAKNLSFNITEDELKEVFEDAMEIRLVSQDGKSKGIAYIEFKSEADAEKNLEEKQGAEIDGRSVSLYYTGEKGQRQERTGKTSTWSGESKTLVLSNLSYSATKETLEEVFEKATFIKVPQNPHGKPKGYAFIEFASFEDAKEALNSCNKMEIEGRTIRLELQGSNSRSQPSKTLFVKGLSEDTTEETLKESFEGSVRARIVTDRETGSSKGFGFVDFNSEEDAKAAKEAMEDGEIDGNKVTLDWAKPKKPQGKKTKFE
modifications: left off: HA, N-terminal, kept | Dendra2, N-terminal, kept
reduction of nucleolar signal on hypotonic challenge, FL vs ΔGAR (HEK-293 cells): Significant differences between full‐length and GAR deletion nucleolin | reduction of nucleolar signal on hypotonic challenge, FL vs ΔGAR (DRG neurons): no difference between full‐length and ΔGAR mutant nucleolin
